Laboratory results as given in ChEMBL document CHEMBL1129453, “3-amino-3,4-dihydro-2H-1-benzopyran derivatives as 5-HT1A receptor ligands and potential anxiolytic agents. 2. Synthesis and quantitative structure-activity relationship studies of spiro[pyrrolidine- and piperidine-2,3'(2'H)-benzopyrans]” (J Med Chem, 1996).

Key:
[1] = biological target: T1, Serotonin 3 receptor (5HT3) (Mus musculus, UniProt Q9JHJ5+P23979); test: Displacement of [3H]-BRC 36694 from 5-hydroxytryptamine 3 receptor in NG108-15 cells; type: cell-based
T1 sequence (Q9JHJ5 whole entry): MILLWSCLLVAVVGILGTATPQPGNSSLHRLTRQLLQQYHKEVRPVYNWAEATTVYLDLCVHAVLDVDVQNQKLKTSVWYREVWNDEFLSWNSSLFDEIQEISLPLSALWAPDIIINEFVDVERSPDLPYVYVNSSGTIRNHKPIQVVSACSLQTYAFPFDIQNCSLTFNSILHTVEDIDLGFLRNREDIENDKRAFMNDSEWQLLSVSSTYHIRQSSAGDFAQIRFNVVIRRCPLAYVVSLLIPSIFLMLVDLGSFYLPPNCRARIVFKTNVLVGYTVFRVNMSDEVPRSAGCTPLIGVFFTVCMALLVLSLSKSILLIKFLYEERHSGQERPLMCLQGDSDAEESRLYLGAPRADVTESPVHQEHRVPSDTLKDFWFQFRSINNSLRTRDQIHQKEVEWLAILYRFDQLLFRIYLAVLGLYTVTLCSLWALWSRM
T1 sequence (P23979 whole entry): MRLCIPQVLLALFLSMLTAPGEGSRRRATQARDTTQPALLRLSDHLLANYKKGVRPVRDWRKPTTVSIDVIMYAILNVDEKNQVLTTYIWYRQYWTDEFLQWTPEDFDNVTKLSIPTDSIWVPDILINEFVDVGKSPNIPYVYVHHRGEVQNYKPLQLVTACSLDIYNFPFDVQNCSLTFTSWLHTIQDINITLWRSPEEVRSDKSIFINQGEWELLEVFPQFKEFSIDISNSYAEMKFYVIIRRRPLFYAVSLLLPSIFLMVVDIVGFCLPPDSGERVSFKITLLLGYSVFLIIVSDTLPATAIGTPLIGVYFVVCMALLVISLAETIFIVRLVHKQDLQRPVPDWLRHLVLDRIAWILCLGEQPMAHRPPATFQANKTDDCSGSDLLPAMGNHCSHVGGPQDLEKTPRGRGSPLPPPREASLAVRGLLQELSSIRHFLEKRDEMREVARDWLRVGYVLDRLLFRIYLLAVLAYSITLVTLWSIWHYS
How it was run: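 NG108-15 cells; [3H]-BRC 36694 at approximately its KD; ICS 205930 for nonspecific binding. Competition binding expressed as IC50 against specific binding.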

[2] = biological target: T2, 5-hydroxytryptamine receptor 1B (Rattus norvegicus, UniProt P28564); test: Binding affinity to 5-HT1B receptors using rat cortex+striatum + globus pallidus,[3H]-5-OH-tryptamine, and serotonin for NSB
How it was run: (§1)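 Membranes from rat cortex plus striatum plus globus pallidus; [3H]-5-OH-tryptamine as radioligand at roughly its KD; serotonin defines nonspecific binding. Competition binding; IC50 taken as concentration inhibiting 50% of specific binding.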

[3] = Binding affinity to 5-hydroxytryptamine 2 receptor using calf frontal cortex, [3H]- ketanserin, and spiperone for NSB; parameters: species or system Bos taurus
How it was run: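 Calf frontal cortex; [3H]ketanserin near its KD; nonspecific binding with spiperone. Competition binding; IC50 = concentration inhibiting 50% of specific binding.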

[4] = biological target: T3, 5-hydroxytryptamine receptor 1A (Rattus norvegicus, UniProt P19327); test: Binding affinity to 5-hydroxytryptamine 1A receptor in rat hippocampus membranes,3H-8-OH-DPAT and buspirone for nonspecific binding (NSB); type: cell membranes
T3 sequence (P19327 whole entry): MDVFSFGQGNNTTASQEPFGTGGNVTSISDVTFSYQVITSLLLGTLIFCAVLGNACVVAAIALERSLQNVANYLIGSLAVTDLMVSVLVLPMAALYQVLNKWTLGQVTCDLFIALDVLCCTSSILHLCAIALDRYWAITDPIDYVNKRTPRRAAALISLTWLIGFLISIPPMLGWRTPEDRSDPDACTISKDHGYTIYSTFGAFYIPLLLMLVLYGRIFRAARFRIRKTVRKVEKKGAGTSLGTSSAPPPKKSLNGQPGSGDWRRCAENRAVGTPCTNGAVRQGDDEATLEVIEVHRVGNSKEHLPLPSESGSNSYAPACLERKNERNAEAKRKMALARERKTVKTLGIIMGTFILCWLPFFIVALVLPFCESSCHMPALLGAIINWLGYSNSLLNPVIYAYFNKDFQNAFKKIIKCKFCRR

[5] = Displacement of [3H]raclopride from Dopamine receptor […] of calf striatum; parameters: species or system Bos taurus
How it was run: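 Calf striatum; [3H]raclopride at about its KD; haloperidol for nonspecific binding. Competition assay reporting IC50 (50% inhibition of specific binding).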

[6] = biological target: T3, 5-hydroxytryptamine receptor 1A; test: Compound was evaluated for binding affinity on 5-hydroxytryptamine 1A receptor in rat hippocampus membranes,3H-8-OH-DPAT and buspirone for nonspecific binding; type: cell membranes
How it was run: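 Rat hippocampal membranes in competition binding against [³H]-8-OH-DPAT, with the radioligand at roughly its KD. […] IC50 was taken as the concentration inhibiting 50% of specific binding.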

D(2) dopamine receptor = D(2) dopamine receptor (Bos taurus, UniProt P20288); test: Displacement of [3H]SDZ-205-501 from Dopamine receptor D2 in calf caudate nucleus.
How it was run: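 Calf caudate nucleus; [3H]SDZ205-501 near its KD; butaclamol for nonspecific binding. Competition binding; IC50 for 50% inhibition of specific binding.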

[7] = biological target: T2, 5-hydroxytryptamine receptor 1B; test: Compound was evaluated for binding affinity on 5-HT1B receptors using rat cortex+striatum+ globus pallidus,[ 3H]-5-OH-tryptamine, and serotonin for NSB.; type: tissue-based; how it was run: as §1
Rattus norvegicus [8] = species: Rattus norvegicus; test: Effects of enantiomeric compound on adenylate cyclase activity in rat hippocampus; type: functional
How it was run: (§2)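 Rat hippocampal membranes incubated 20 min at 30 °C with forskolin 10 μM, [α-32P]ATP 0.1 μM and test compound. Activity measured as conversion to [32P]cAMP (nM/mg protein/20 min), given as % of control. Mean ± standard error of three determinations in two experiments; Student's t-test versus 100%, p < 0.05.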

Rattus norvegicus [9] = species: Rattus norvegicus; test: Effect of compound on Forskolin-Activated Adenylate Cyclase in Rat Hippocampi at 10e-10 M conc; type: functional; how it was run: as §2
Rattus norvegicus [10] = species: Rattus norvegicus; test: Effect of compound on Forskolin-Activated Adenylate Cyclase in Rat Hippocampi at 10e-9 M conc; type: functional; how it was run: as §2
Rattus norvegicus [11] = species: Rattus norvegicus; test: Effect of compound on Forskolin-Activated Adenylate Cyclase in Rat Hippocampi at 10e-8 M conc (p<0.05); type: functional; how it was run: as §2
Rattus norvegicus [12] = species: Rattus norvegicus; test: Effect of compound on Forskolin-Activated Adenylate Cyclase in Rat Hippocampi at 0 M conc; type: functional; how it was run: as §2
Rattus norvegicus [13] = species: Rattus norvegicus; test: Effect of compound on Forskolin-Activated Adenylate Cyclase in Rat Hippocampi at 10e-7 M conc; type: functional; how it was run: as §2
Rattus norvegicus [14] = species: Rattus norvegicus; test: Effect of compound on Forskolin-Activated Adenylate Cyclase in Rat Hippocampi at 10e-6 M conc; type: functional; how it was run: as §2
Rattus norvegicus [15] = species: Rattus norvegicus; test: Effects of enantiomeric compound on adenylate cyclase activity in rat hippocampus at 1 micro M conc; type: functional; how it was run: as §2
Rattus norvegicus [16] = species: Rattus norvegicus; test: Effects of enantiomeric compound on adenylate cyclase activity in rat hippocampus at 10e-7 M; type: functional; how it was run: as §2
Rattus norvegicus [17] = species: Rattus norvegicus; test: Effects of enantiomeric compound on adenylate cyclase activity in rat hippocampus at 10e-8 M; type: functional; how it was run: as §2
Rattus norvegicus [18] = species: Rattus norvegicus; test: Effects of enantiomeric compound on adenylate cyclase activity in rat hippocampus at 10e-5 M; type: functional; how it was run: as §2
Rattus norvegicus [19] = species: Rattus norvegicus; test: Effects of enantiomeric compound on adenylate cyclase activity in rat hippocampus at 1 uM; type: functional; how it was run: as §2
Rattus norvegicus [20] = species: Rattus norvegicus; test: Effects of enantiomeric compound on adenylate cyclase activity in rat hippocampus at 10e-6 M; type: functional; how it was run: as §2

D(2) dopamine receptor, sequence (P20288 whole entry): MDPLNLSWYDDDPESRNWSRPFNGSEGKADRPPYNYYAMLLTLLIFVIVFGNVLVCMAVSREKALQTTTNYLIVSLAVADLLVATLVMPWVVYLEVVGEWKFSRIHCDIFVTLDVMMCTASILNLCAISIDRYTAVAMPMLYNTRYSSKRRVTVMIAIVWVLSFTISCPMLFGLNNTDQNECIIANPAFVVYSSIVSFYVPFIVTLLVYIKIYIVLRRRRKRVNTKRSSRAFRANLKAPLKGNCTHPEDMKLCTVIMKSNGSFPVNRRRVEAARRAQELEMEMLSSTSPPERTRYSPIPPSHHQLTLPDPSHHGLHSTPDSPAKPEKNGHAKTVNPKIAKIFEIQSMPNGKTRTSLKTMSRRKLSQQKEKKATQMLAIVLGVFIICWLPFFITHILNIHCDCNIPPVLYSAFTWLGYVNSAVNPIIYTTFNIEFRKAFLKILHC
T2 sequence (P28564 whole entry): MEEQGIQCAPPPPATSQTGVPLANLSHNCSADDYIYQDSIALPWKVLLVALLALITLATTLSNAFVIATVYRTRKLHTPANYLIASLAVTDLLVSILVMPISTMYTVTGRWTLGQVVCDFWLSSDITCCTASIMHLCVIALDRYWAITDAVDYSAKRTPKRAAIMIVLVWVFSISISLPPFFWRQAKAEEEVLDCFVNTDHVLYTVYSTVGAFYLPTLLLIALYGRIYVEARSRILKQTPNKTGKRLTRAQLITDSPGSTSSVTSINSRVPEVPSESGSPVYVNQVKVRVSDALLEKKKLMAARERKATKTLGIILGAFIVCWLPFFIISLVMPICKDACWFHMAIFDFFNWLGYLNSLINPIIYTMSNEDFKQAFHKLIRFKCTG

Row | SMILES | IC50 [1] [µM] | IC50 [2] [µM] | IC50 [3] [µM] | IC50 [4] [nM] | IC50 [5] [µM] | IC50 (D(2) dopamine receptor) [µM] | other results
1 | COc1cccc2c1CC1(CCC(=O)N1)CO2 (configuration not stated) | > 100 | > 10 | > 100 | 4370 | – | – | –
2 | CCCN1CCCC12COc1cccc(OCCCCN3C(=O)CC4(CCCC4)CC3=O)c1C2 (configuration not stated) | 3.97 | 2.7 | 67.3 | 101 | – | – | –
3 | COc1cccc2c1CC1(CCCN1C(C)=O)CO2 (configuration not stated) | > 100 | 246 | > 100 | 81400 | – | – | –
4 | CCCN1CCCC12COc1cccc(O)c1C2 (configuration not stated) | 7.93 | > 100 | 364 | – | > 1000 | 71.4 | IC50 [6]: 38.5 nM
5 | CCCN1CCCC12COc1ccccc1C2 (configuration not stated) | 14.5 | > 1000 | 233 | 1300 | – | – | –
6 | O=C1CC2(CCCC2)CC(=O)N1CCCCN1CCCC12COc1ccccc1C2 (configuration not stated) | 12.5 | 3.8 | 5.95 | 178 | – | – | –
7 | CCCN1CCCCC12COc1cccc(OC)c1C2 (configuration not stated) | 14.9 | 69.1 | 41.4 | 420 | 100 | 14.7 | –
8 | COc1cccc2c1CC1(CCCCN1CCCCNS(=O)(=O)c1ccc(C)cc1)CO2 (configuration not stated) | 118 | 51.1 | 21.1 | 68 | 38 | 4.22 | –
9 | CCCN1C(=O)CCC12COc1cccc(OC)c1C2 (configuration not stated) | > 100 | > 100 | 793 | 14200 | – | – | –
10 | COc1cccc2c1CC1(CCCN1)CO2 (configuration not stated) | 10.2 | 4.4 | 71.4 | 298 | – | – | –
11 | CCCN(CCC)C1COc2cccc(OC)c2C1 (configuration not stated) | – | – | 60 | – | – | – | –
12 | COc1cccc2c1CC1(CCCCN1CCCCNC(=O)c1ccc(F)cc1)CO2 (configuration not stated) | 66.5 | – | 8.39 | 62.8 | 38.3 | 4.3 | IC50 [7]: 11.2 µM
13 | COc1cccc2c1CC1(CCCCN1CCCCN1C(=O)CC3(CCCC3)CC1=O)CO2 (configuration not stated) | 41.4 | 2.21 | 2.91 | 8.81 | 23.4 | 2.84 | –
14 | CCCN1CCCC12COc1cccc(OC)c1C2 (configuration not stated) | 3.59 | 11 | 112 | 74.6 | 120 | 6.55 | –
15 | COc1cccc2c1CC1(CCCN1CCCCN1C(=O)CC3(CCCC3)CC1=O)CO2 (single isomer, unassigned; (+)) | 12.1 | 1.3 | 0.886 | 6.72 | 22.4 | 1.31 | Effect (Rattus norvegicus [8]): 98%; Effect (Rattus norvegicus [9]): 97%; Effect (Rattus norvegicus [10]): 91%; Effect (Rattus norvegicus [11]): 88%; Effect (Rattus norvegicus [12]): 100%; Effect (Rattus norvegicus [13]): 84%; Effect (Rattus norvegicus [14]): 82%; Effect (Rattus norvegicus [15]): 79%
16 | CCCN(CCCCN1C(=O)CC2(CCCC2)CC1=O)C1COc2cccc(OC)c2C1 (single isomer, unassigned; (+)) | – | – | 3 | – | – | 0.02 | –
17 | COc1cccc2c1CC1(CCCN1CCCCN1C(=O)CC3(CCCC3)CC1=O)CO2 (single isomer, unassigned; (-)) | 10.6 | 31.1 | 13.9 | – | 23.3 | 11.3 | Effect (Rattus norvegicus [8]): 101%; Effect (Rattus norvegicus [16]): 92%; Effect (Rattus norvegicus [17]): 98%; Effect (Rattus norvegicus [18]): 81%; Effect (Rattus norvegicus [19]): 101%; Effect (Rattus norvegicus [20]): 86%
18 | CCCN(CCCCN1C(=O)CC2(CCCC2)CC1=O)C1COc2cccc(OC)c2C1 (single isomer, unassigned; (-)) | – | – | 5 | – | – | – | –
19 | CCCN(CCCCN1C(=O)CC2(CCCC2)CC1=O)C1COc2cccc(OC)c2C1 (stereo in doubt; 2) | – | – | 1 | – | – | – | –
20 | COc1cccc2c1CC1(CCCN1CCCCN1C(=O)CC3(CCCC3)CC1=O)CO2 (stereo in doubt; 11a) | 30.7 | 3.8 | 6.61 | 10.6 | – | – | –
21 | CCCN(CCC)C1CCc2cccc(O)c2C1 (configuration not stated) [8-OH-DPAT] | – | – | 49 | – | – | – | –
22 | O=C1CC2(CCCC2)CC(=O)N1CCCCN1CCN(c2ncccn2)CC1 [BUSPIRONE] | – | – | 10 | – | 270 | – | –
23 | O=C1c2ccccc2S(=O)(=O)N1CCCCN1CCN(c2ncccn2)CC1 [IPSAPIRONE] | – | – | 7.5 | – | – | – | –
